Measured values: ChEMBL document CHEMBL1157645, “Synthesis of 2-(thienyl-2-yl or -3-yl)-4-furyl-6-aryl pyridine derivatives and evaluation of their topoisomerase I and II inhibitory activity, cytotoxicity, and structure-activity relationship” (Bioorg Med Chem, 2010)

Experiments:
MCF7 = experiment: Cytotoxicity against human MCF7 cells in presence of 10% fetal bovine serum; assay type: functional
In short: (§1)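 Cells cultured per supplier's instructions and seeded at 2–4 × 10⁴ cells per well. On day 2 the medium was replaced with medium containing graded compound concentrations. On day 4 cell counting kit-8 was added for a further 4 h, and absorbance was read at 450 nm. Values are 50% inhibitory concentrations, given as mean from three experiments run in triplicate.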

DU-145 = experiment: Cytotoxicity against human DU145 cells in presence of 10% fetal bovine serum; assay type: functional, cell-based; in short: as §1
HeLa = experiment: Cytotoxicity against human HeLa cells in presence of 10% fetal bovine serum; assay type: functional, cell-based; in short: as §1
K562 = experiment: Cytotoxicity against human K562 cells in presence of 10% fetal bovine serum; assay type: functional, cell-based; in short: as §1
HCT-15 = experiment: Cytotoxicity against human HCT15 cells in presence of 10% fetal bovine serum; assay type: functional, cell-based; in short: as §1
[1] = molecular target: T1, DNA topoisomerase 1 (Homo sapiens) (UniProt P11387); experiment: Inhibition of human recombinant topoisomerase 1 assessed as inhibition of relaxation of supercoiled pBR322 DNA at 100 uM by agarose gel electrophoresis
T1 sequence (whole entry): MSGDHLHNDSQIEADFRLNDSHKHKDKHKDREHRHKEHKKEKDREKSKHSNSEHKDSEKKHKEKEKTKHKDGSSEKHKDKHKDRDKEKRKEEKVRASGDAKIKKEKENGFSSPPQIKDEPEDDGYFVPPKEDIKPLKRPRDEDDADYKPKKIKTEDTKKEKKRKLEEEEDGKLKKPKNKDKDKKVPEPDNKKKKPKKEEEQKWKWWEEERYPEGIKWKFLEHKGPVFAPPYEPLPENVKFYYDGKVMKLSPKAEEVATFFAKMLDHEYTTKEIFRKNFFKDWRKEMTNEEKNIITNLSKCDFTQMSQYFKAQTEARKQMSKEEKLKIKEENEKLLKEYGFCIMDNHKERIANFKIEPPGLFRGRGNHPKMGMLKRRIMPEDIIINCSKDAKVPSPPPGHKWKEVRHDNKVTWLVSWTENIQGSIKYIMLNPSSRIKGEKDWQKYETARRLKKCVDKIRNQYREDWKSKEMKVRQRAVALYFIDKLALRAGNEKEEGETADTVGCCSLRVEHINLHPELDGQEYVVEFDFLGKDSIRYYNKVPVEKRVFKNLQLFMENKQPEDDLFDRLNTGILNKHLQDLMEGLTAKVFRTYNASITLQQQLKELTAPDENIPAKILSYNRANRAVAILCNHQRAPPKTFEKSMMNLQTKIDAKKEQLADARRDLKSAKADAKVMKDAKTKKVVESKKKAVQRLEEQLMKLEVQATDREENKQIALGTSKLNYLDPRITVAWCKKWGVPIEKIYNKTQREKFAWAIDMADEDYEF
In short: (§2)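 100 ng pBR322 DNA was incubated with 0.4 units of recombinant human topo I, with or without compound (DMSO stocks at 20 mM), for 30 min at 37 °C in 10 mM Tris–HCl pH 7.9, 150 mM NaCl, 0.1% BSA, 1 mM spermidine and 5% glycerol. The reaction was stopped with sarkosyl/bromophenol blue/glycerol and run on 1% agarose in TAE at 15 V for 7 h. Relaxation was read from ethidium bromide staining.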

[2] = molecular target: DNA topoisomerase 2-alpha (Homo sapiens) (UniProt P11388); experiment: Inhibition of human recombinant DNA topoisomerase 2 assessed as inhibition of relaxation of supercoiled pBR322 DNA at 100 uM by agarose gel electrophoresis
In short: (§3)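 pBR322 DNA was incubated with two units of human topo IIα, with or without compound (DMSO stocks at 20 mM), in 10 mM Tris–HCl pH 7.9 with 50 mM NaCl, 5 mM MgCl₂, 1 mM EDTA, 1 mM ATP and BSA, for 30 min at 30 °C. The reaction was stopped with EDTA and run on 1% agarose in TAE at 25 V for 4 h. Gels were stained with ethidium bromide, and supercoiled DNA was quantified under UV.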

[3] = molecular target: T1, DNA topoisomerase 1 (Homo sapiens); experiment: Inhibition of human recombinant topoisomerase 1 assessed as inhibition of relaxation of supercoiled pBR322 DNA at 20 uM by agarose gel electrophoresis; in short: as §2
[4] = molecular target: DNA topoisomerase 2-alpha (Homo sapiens) (UniProt P11388); experiment: Inhibition of human recombinant DNA topoisomerase 2 assessed as inhibition of relaxation of supercoiled pBR322 DNA at 20 uM by agarose gel electrophoresis; in short: as §3

DNA topoisomerase 2-alpha (Homo sapiens), sequence (P11388 whole entry): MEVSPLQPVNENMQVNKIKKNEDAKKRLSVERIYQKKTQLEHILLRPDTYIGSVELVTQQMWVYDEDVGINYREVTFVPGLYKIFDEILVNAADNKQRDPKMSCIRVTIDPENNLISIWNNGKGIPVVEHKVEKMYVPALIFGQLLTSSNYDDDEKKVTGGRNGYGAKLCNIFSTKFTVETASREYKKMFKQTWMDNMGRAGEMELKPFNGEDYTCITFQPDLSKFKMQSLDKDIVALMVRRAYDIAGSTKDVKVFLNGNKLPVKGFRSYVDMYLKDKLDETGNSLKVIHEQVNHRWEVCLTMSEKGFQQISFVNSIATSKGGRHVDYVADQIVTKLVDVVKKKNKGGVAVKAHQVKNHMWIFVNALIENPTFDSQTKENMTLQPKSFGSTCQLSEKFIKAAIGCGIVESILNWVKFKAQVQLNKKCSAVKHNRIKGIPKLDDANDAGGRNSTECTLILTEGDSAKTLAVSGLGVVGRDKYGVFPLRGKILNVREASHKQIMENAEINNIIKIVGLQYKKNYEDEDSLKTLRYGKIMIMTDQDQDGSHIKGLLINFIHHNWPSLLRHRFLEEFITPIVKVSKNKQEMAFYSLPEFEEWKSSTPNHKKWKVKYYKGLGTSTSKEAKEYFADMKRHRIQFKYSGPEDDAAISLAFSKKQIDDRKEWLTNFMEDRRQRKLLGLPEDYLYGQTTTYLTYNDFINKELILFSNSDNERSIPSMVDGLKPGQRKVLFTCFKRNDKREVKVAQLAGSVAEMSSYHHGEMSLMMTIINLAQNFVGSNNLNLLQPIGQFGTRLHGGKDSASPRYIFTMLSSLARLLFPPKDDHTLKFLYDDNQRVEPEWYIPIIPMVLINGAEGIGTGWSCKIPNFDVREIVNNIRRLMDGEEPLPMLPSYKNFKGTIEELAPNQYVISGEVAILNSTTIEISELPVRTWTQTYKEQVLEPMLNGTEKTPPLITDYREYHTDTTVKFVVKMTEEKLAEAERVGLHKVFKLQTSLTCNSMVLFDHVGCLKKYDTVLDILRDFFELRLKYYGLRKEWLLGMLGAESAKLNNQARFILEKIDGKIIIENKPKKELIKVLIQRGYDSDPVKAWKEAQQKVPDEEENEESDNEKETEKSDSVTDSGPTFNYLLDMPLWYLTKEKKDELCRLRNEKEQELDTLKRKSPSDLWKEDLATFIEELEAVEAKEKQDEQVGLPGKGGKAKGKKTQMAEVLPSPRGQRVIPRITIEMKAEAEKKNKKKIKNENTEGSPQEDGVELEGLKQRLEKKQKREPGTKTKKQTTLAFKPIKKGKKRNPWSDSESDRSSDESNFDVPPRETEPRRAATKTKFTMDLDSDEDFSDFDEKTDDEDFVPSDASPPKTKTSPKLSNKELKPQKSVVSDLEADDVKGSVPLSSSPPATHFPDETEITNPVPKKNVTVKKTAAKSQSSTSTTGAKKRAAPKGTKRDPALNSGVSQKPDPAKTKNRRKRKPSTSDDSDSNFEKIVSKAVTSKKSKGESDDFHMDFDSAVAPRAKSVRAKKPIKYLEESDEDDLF

Row | Structure (SMILES) | inhibition [1] [%] | inhibition [2] [%] | inhibition [3] [%] | inhibition [4] [%] | IC50 (MCF7) [µM] | IC50 (DU-145) [µM] | IC50 (HeLa) [µM] | IC50 (K562) [µM] | IC50 (HCT-15) [µM]
1 | COc1cc([C@@H]2c3cc4c(cc3[C@@H](O[C@@H]3O[C@@H]5CO[C@@H](C)O[C@H]5[C@H](O)[C@H]3O)[C@H]3COC(=O)[C@H]23)OCO4)cc(OC)c1O [ETOPOSIDE] |  |  |  |  | 1.66 | 2.45 | 1.57 | 2.84 | 1.29
2 | Cc1ccc(-c2cc(-c3ccoc3)cc(-c3ccsc3)n2)cc1 | 13.2 | 14.2 |  |  | 9.32 | 13 | 1.47 | 47.8 | 44.8
3 | CC[C@@]1(O)C(=O)OCc2c1cc1n(c2=O)Cc2cc3ccccc3nc2-1 [CAMPTOTHECIN] |  |  |  |  | 0.05 | 0.94 | 0.63 | 0.08 | 0.64
4 | Clc1ccc(-c2cc(-c3cccnc3)nc(-c3cccs3)c2)o1 | 25.8 | 51.5 |  | 30.9 | 2.87 | 13 | 14.6 | 22.3 | 1.24
5 | Clc1ccc(-c2cc(-c3ccc(Cl)o3)cc(-c3cccs3)n2)cc1 | 38.9 | 42.5 | 6.3 | 38.1 | 2.45 | 19.2 | 21.3 | 20.9 | 14.2
6 | COc1cccc2c1C(=O)c1c(O)c3c(c(O)c1C2=O)C[C@@](O)(C(=O)CO)C[C@@H]3O[C@H]1C[C@H](N)[C@H](O)[C@H](C)O1.Cl [DOXORUBICIN HYDROCHLORIDE] |  |  |  |  | 1.25 | 1.98 |  | 2.45 | 2.32
7 | Clc1ccc(-c2cc(-c3ccoc3)cc(-c3ccsc3)n2)cc1 | 0 | 20.5 |  |  | 56.1 | 37.6 | 4.14 | 0.73 | > 100
8 | Clc1ccc(-c2cc(-c3ccoc3)cc(-c3cccs3)n2)cc1 | 0 | 30.2 |  |  | 29.1 | 21.1 | 5.53 | 21.1 | 50
9 | Cc1ccc(-c2cc(-c3ccc(Cl)o3)cc(-c3cccs3)n2)cc1 | 41.8 | 21.8 | 9.3 |  | 1.33 | 19.3 | 16.3 | 21.5 | 9.89
10 | Clc1ccc(-c2cc(-c3ccco3)nc(-c3cccs3)c2)o1 | 16 | 38.5 |  | 25.5 | 5.27 | 21.8 | 18.8 | 16 | > 50
11 | Clc1ccc(-c2cc(-c3ccco3)cc(-c3cccs3)n2)cc1 | 2.7 | 31.4 |  |  | 24.6 | > 100 | 32.7 | > 100 | > 100

Now from value to molecule, other results behind:

Row | inhibition [1] [%] | inhibition [2] [%] | inhibition [3] [%] | inhibition [4] [%] | Structure (SMILES) | IC50 (MCF7) [µM] | IC50 (DU-145) [µM] | IC50 (HeLa) [µM] | IC50 (K562) [µM] | IC50 (HCT-15) [µM]
12 | 41.3 | 35 | 8 | 15.4 | Clc1ccc(-c2cc(-c3cccs3)nc(-c3ccccc3Cl)c2)o1 | 1.93 | 16.8 | 18.5 | 17.2 | 6.19
13 | 6.7 | 59.6 |  | 46.3 | Cc1ccccc1-c1cc(-c2ccc(Cl)o2)cc(-c2ccsc2)n1 | 1.23 | 24.8 | 9.77 | 18.4 | 4.63
14 | 0 | 86.5 |  | 60.8 | Clc1ccc(-c2cc(-c3cccnc3)nc(-c3ccsc3)c2)o1 | > 50 | 21.6 | > 50 | 21.7 | > 50
15 | 0 | 63.1 |  | 60.9 | Clc1ccc(-c2cc(-c3ccsc3)nc(-c3ccccn3)c2)o1 | 21 | 10.9 | 22.5 | 21.9 | > 50
16 | 42 | 44.7 | 8.5 | 32.7 | Clc1cccc(-c2cc(-c3ccc(Cl)o3)cc(-c3cccs3)n2)c1 | 2.86 | 18.1 | 12.8 | 19.8 | 15.5
17 | 0 | 75.9 |  | 75.4 | Clc1cccc(-c2cc(-c3ccc(Cl)o3)cc(-c3ccsc3)n2)c1 | 4.26 | 10.4 | 8.71 | 23 | 13.7
18 | 2.6 | 78.9 |  | 70.2 | Cc1ccc(-c2cc(-c3ccc(Cl)o3)cc(-c3ccsc3)n2)cc1 | 0.63 | 21.2 | 16.2 | 19.9 | 7.41
19 | 0 | 64.1 |  | 59.5 | Clc1ccc(-c2cc(-c3ccsc3)nc(-c3ccccc3Cl)c2)o1 | 1.71 | 19.3 | 8.07 | 17.2 | 4.57
20 | 8.2 | 78.6 |  | 63.8 | Clc1ccc(-c2cc(-c3ccsc3)nc(-c3ccco3)c2)o1 | 21.3 | 18.9 | > 50 | 22.4 | > 50
21 | 9.1 | 62.6 |  | 34.7 | Cc1ccc(-c2cc(-c3ccc(Cl)o3)cc(-c3ccsc3)n2)o1 | 1.42 | 18.5 | > 50 | 23.3 | > 50
22 | 29.8 | 75.9 | 5.2 | 65.7 | Clc1ccc(-c2cc(-c3ccc(Cl)o3)cc(-c3ccsc3)n2)cc1 | 1.77 | 19.5 | 8.41 | 18.7 | 5.19
23 | 7.5 | 64.1 |  | 56.7 | Cc1cccc(-c2cc(-c3ccc(Cl)o3)cc(-c3ccsc3)n2)c1 | 1.28 | 17.9 | 20.3 | 20.2 | 21.7
